# Test results published in PubChem BioAssay AID588627 (Johns Hopkins Ion Channel Center, 2011).
# The campaign covered roughly 310,000 compounds. About 1,400 (0.45%) were called active.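 Rule for the calls: active = calcium response B-score plate-corrected fluorescence ratio at least 3 library SD, with starting fluorescence B-score inside 5 SD; inactive = the rest.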 Only a selection was taken, and actives are over-represented in it overall.
# Biological target: Mas-related G-protein coupled receptor member X1 (Homo sapiens) (UniProt Q96LB2)
# Assay: MrgX1 activation via calcium signaling – HEK293 cells, Fluo-4 calcium flux, primary screen (AID 588627);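 for B-score: B-score of the peak-minus-trough calcium fluorescence change over baseline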
# Details: Fluo-4 calcium fluorescence, agonist mode, at 10 µM; active compounds read high
# Outline: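 Assay system: MrgX1-expressing HEK293 cells / Amount: fifteen thousand cells per well / Doses: test compound in the initial addition of three / Timing: cells plated overnight, dye loaded 0.5 h 37 °C, 0.5 h room temperature / Technique: kinetic calcium dye fluorescence, Fluo-4 NW / Control set: positive and negative controls per plate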
# Sequence of Mas-related G-protein coupled receptor member X1 (Homo sapiens) (Q96LB2 whole entry, looked up): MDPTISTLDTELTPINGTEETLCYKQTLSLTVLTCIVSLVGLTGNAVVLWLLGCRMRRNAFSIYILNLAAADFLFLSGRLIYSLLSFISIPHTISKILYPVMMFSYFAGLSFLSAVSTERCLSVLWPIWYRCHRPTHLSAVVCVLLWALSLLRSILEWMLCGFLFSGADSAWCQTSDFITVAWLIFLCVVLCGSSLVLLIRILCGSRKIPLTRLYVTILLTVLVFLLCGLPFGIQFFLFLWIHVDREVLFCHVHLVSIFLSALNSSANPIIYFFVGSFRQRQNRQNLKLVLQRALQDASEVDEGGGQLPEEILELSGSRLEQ
row,Structure (SMILES),B-score
1,FC(F)(F)C1CCCN(c2nsc3ccccc23)C1 (centres undefined),30.1 (active)
2,CCN(CC(=O)Nc1ccc2c(c1)OCCO2)Cc1cc(=O)oc2cc(C)c(C)cc12,inactive
3,O=C1Nc2cc(C(=O)N3CCN(c4ccc(F)cc4)CC3)ccc2NC1CSCc1cccc(F)c1 (centres undefined),28.7 (active)
4,O=C1CC2(CCCC2)Oc2ccc(Cl)cc21,inactive
5,CC(Oc1ccc2ccccc2c1)C(=O)NNC(=S)NC(=O)c1ccco1 (centres undefined),69.9 (active)
6,COc1ccc(OCCCC(=O)OC(C)C(=O)Nc2ccccc2[N+](=O)[O-])cc1 (centres undefined),inactive
7,O=C1Cc2ccccc2Sc2ccc(Cl)cc21,28.3 (active)
8,COc1ccc(N(CC(=O)N2CCCCCC2)S(=O)(=O)c2ccccc2)cc1,inactive
9,Cc1nn(C)c(C)c1C(C)NC(=O)c1ccc(OC2CCN(Cc3ccccn3)CC2)cc1 (centres undefined),inactive
10,COC(=O)c1ccc(NC(=O)CN(c2ccc(C)cc2)S(=O)(=O)c2c(C)n[nH]c2C)cc1,inactive
11,Cc1ccc(C(=O)NNC(=O)C(C)Oc2ccc3ccccc3c2)o1 (centres undefined),inactive
12,CCNC(=O)CCc1nc(-c2ccc(C(C)(C)C)cc2)no1,inactive
13,C#CCOCCOCCOCCNc1nc(N2CCN(C(=O)CCCCCCCCCCNC(=O)Cn3cc(CCCCCN)nn3)CC2)nc(N2CCN(C(=O)CCCCCCCCCCNC(=O)[C@H](CO)n3cc(CCCSC)nn3)CC2)n1,inactive
14,CCCCn1c(N)c(N(CC(C)C)C(=O)CSc2ccc([N+](=O)[O-])cc2)c(=O)[nH]c1=O,inactive
15,CCN(CC)C(=O)C1CCC(C)(C(=O)O)C1(C)C (centres undefined),inactive
16,Cc1onc(-c2c(Cl)cccc2Cl)c1C(=O)NNC(=O)c1c(-c2c(Cl)cccc2Cl)noc1C,inactive
17,COc1ccc(OC)c(NC(=O)c2ccc3c(c2)C(=O)N(c2ccc(OC(C)=O)cc2)C3=O)c1,inactive
18,CC(C)OC(=O)CN1C(=O)C(=O)c2ccccc21,inactive
19,Cc1cc(=O)oc2c3c(cc(OCC(=O)N[C@H](C(=O)O)c4ccccc4)c12)OC(C)(C)CC3,inactive
20,COc1ccc(C(=O)NC2CCN(C(=S)NCCc3ccccc3)CC2)cc1,inactive
21,CCN1/C(=C\c2ccc3ccccc3[n+]2CC)Sc2cc(C)ccc21,inactive
22,CCCNC(=S)N1CCC(NC(=O)c2ccc(OC)cc2)CC1,inactive
23,CCCc1nc(N2CCN(C)CC2)c2sc(=S)n(-c3ccccc3)c2n1,inactive

row,Structure (SMILES),B-score
1,O=C(CN1C(=O)C2C3C=CC(C3)C2C1=O)NCC1COc2ccccc2O1 (centres undefined),inactive
2,O=C(COC(=O)c1cccc(Cl)c1)Nc1ccc2[nH]c(=O)[nH]c2c1,inactive
3,CCOC(=O)C1CCN(C(=O)C2(NC(=O)Nc3cccc(F)c3)CCCCC2)CC1,inactive
4,CCCC1OC23CCCCC2C(C#N)(C#N)C1(C#N)C(=N)O3 (centres undefined),inactive
5,COc1ccc(S(=O)(=O)N2CCN(c3ncnc4c(-c5ccccc5)nsc34)CC2)cc1,inactive
6,Cn1c2ccccc2c(=O)c2c(=O)n(Cc3ccco3)c(COc3ccccc3)nc21,inactive
7,COC(=O)c1ccccc1Oc1c(F)c(F)nc(N2CCOCC2)c1F,inactive
8,COc1ccc(C(=O)NNC(=S)NC(=O)c2ccccc2)cc1,113 (active)
9,CN(CCc1ccccn1)C(=O)c1ccc(OC2CCN(CCc3ccccc3)CC2)cc1,inactive
10,CC(C)(C)NC(=O)CN(C(=O)c1csnn1)c1ccccc1-c1ccccc1,inactive
11,COc1ccc(OCc2cn3c(C)cc(C)nc3n2)cc1,inactive
12,CCN(CC)c1ccc(C(=O)NNC(=O)CCc2nc3ccccc3c(=O)[nH]2)cc1,inactive
13,O=C(Cn1ccc2cc(S(=O)(=O)N3CCCC3)ccc21)NCc1ccccc1,inactive
14,Cc1c(C)c2c(OCC(=O)N[C@@H](C(=O)O)c3ccccc3)cc3c(c2oc1=O)CCC(C)(C)O3,43.9 (active)
15,COc1ccccc1/C=C/CN1CCC(CO)(Cc2ccccc2)CC1,inactive
16,COc1cccc(COC(=O)C2CCN(S(=O)(=O)c3ccc(Cl)cc3)CC2)c1OC,inactive
17,Cc1[nH][nH]c(=O)c1C(c1ccc(-c2ccc(Cl)cc2)o1)c1c(C)[nH][nH]c1=O,46.3 (active)
18,Cc1ccc(C(=O)C(C)OC(=O)Cc2n[nH]c(=O)c3ccccc23)cc1C (centres undefined),inactive
19,CN(CC(O)COc1ccc(S(=O)(=O)N2CCOCC2)cc1Cl)C1CCCCC1 (centres undefined),inactive
20,CC(=O)c1ccc(N=C2SCCCN2C(=O)C2CCCCC2)cc1,inactive
21,S=c1[nH]nc(NCCc2ccccc2)s1,inactive
22,CCOc1cccc(OCCCOc2cccc3cccnc23)c1,inactive
23,C=CCNC(=S)NNC(=O)c1cc(Cl)ccc1OC,inactive

row,Structure (SMILES),B-score
1,COc1cccc(CNC(=O)c2nnn(CC(=O)Nc3cc(C)ccc3C)c2N)c1,inactive
2,COc1ccc(OC)c(C(=O)c2ccc(C(=O)O)cc2)c1,inactive
3,OCc1ccc(OCCCOc2cccc3cccnc23)cc1,27.9 (active)
4,O=c1c2cc(Br)ccc2nc(-c2cccc(Cl)c2)n1O,67.7 (active)
5,CC1CCCCN1S(=O)(=O)c1ccc(C(=O)Nc2nnc(-c3cccs3)o2)cc1 (centres undefined),48.6 (active)
6,CCC(C)(C(=O)NC1CCCC1)N(C(=O)CNC(C)=O)c1ccc(C)cc1 (centres undefined),inactive
7,Cc1c(C(=O)Nc2ccccc2)sc2nc3n(c(=O)c12)CCCCC3,inactive
8,Cc1ccccc1NC(=O)Cn1cc(C(=O)C2CC2)c2ccccc21,inactive
9,COc1ccc(C)cc1N(CC(=O)N1CCCC1)S(=O)(=O)c1ccccc1,inactive
10,c1ccc(-n2cccc2)c(N2CCCCC2)c1,inactive
11,COC(=O)Cn1cc(/C=C/[N+](=O)[O-])c2ccccc21,31.6 (active)
12,Cn1c2ccccc2c2cc(/C=C(\NC(=O)c3ccccc3)C(=O)NCC(=O)O)ccc21,52.2 (active)
13,CCCCc1nc(SCC(=O)Nc2nnc(C(C)C)s2)n[nH]1,inactive
14,COC(=O)c1cn(CC(=O)NCc2cccs2)c2ccccc12,inactive
15,COc1ccc(C(=O)NC(=S)NNC(=O)CCc2ccccc2)cc1,107 (active)
16,Cc1cc(OCCOc2cccc3cccnc23)c(C)cc1Cl,inactive
17,CC(=O)Nc1ccc(NC(=O)CS(=O)(=O)c2cn(CC(=O)N3CCCCC3)c3ccccc23)cc1,inactive
18,Cc1ncoc1C(=O)N1CCCC(C(=O)c2ccc3c4c(cccc24)CC3)C1 (centres undefined),inactive
19,COc1ccc(Nc2nc(-c3cccnc3)nc3ccccc23)cn1,38.4 (active)
20,C=CCO/N=C/C1=C(O)C(C(=O)OC)C(C)(C)CC1=O (centres undefined),inactive
21,CCN(C(=O)CN1C(=O)/C(=C/c2ccc(F)cc2)SC1=S)C1CCS(=O)(=O)C1 (centres undefined),inactive
22,CCOc1ccc(Br)cc1CSC(=N)N,inactive
23,O=[N+]([O-])c1ccc2c(c1)C(O)n1nc(-c3ccccc3)nc1S2 (centres undefined),inactive
